ChEMBL document CHEMBL3576866, “Discovery of a Cyclic Boronic Acid β-Lactamase Inhibitor (RPX7009) with Utility vs Class A Serine Carbapenemases” (J Med Chem, 2015)
Calls of active or inactive are those of the source. The calls are words filed in the database; no cut-off is given here.

What was measured:
[1] = biological target: Beta lactamase TEM-1 (Klebsiella pneumoniae) (UniProt Q7B899); experiment: Inhibition of Klebsiella pneumoniae KP1084 TEM-1 assessed as biapenem MIC at 4 ug/ml by broth microdilution method
[2] = tested on: Klebsiella pneumoniae; experiment: Inhibition of Klebsiella pneumoniae KP1087 CTX-M-15 assessed as biapenem MIC at 4 ug/ml by broth microdilution method
[3] = tested on: Klebsiella pneumoniae; experiment: Inhibition of Klebsiella pneumoniae KP1004 SHV-11 assessed as meropenem MIC at 4 ug/ml by broth microdilution method
In short: (§1)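 CLSI broth microdilution (M07-A9, 2012) MIC of the carbapenem against clinical serine carbapenemase-producing strain, tested alone and with the inhibitor held at a fixed 4 μg/mL.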

[4] = tested on: Klebsiella oxytoca; experiment: Inhibition of Klebsiella oxytoca KX1019 OXA-2 assessed as meropenem MIC at 4 ug/ml by broth microdilution method
[5] = biological target: Beta-lactamase TEM (Enterobacter cloacae) (UniProt Q6W9J1); experiment: Inhibition of Enterobacter cloacae ECL1058 TEM-1 assessed as meropenem MIC at 4 ug/ml by broth microdilution method
[6] = biological target: Class A carbapenemase KPC-2 (Escherichia coli) (UniProt A8DS27); experiment: Inhibition of Escherichia coli EC1007 KPC-3 assessed as meropenem MIC at 4 ug/ml by broth microdilution method
[7] = biological target: Beta lactamase TEM-1 (Klebsiella pneumoniae) (UniProt Q7B899); experiment: Inhibition of Klebsiella pneumoniae KP1087 TEM-1 assessed as meropenem MIC at 4 ug/ml by broth microdilution method; in short: as §1
[8] = tested on: Klebsiella pneumoniae; experiment: Inhibition of Klebsiella pneumoniae KP1084 SHV-11 assessed as meropenem MIC at 4 ug/ml by broth microdilution method; in short: as §1
[9] = biological target: Chymase (Homo sapiens, UniProt P23946); experiment: Inhibition of chymase (unknown origin) using Suc-AAPF-AMC as substrate preincubated for 10 mins followed by substrate addition measured for 30 mins by spectrophotometric analysis
Sequence of Chymase (P23946 whole entry): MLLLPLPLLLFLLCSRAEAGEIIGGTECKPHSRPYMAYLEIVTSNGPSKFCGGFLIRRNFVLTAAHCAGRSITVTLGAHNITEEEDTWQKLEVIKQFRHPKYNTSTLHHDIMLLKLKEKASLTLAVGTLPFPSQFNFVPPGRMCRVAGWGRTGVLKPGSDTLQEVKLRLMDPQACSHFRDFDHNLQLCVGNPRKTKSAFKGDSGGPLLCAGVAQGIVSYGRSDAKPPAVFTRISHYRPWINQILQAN
In short: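 Commercial chymase in 100 mM Tris, pH 8.0, 2 M NaCl, 0.01% Triton X-100. Mixed with inhibitor at various concentrations for 10 min at 37 °C before Suc-AAPF-AMC (listed at 40 μM), then fluorescence followed for 30 min. Rates were taken relative to a no-treatment control; IC50 is the concentration giving 50% inhibition.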

[10] = biological target: Dipeptidyl peptidase 2 (Homo sapiens, UniProt Q9UHL4); experiment: Inhibition of dipeptidyl peptidase 7 (unknown origin) using H-Lys-Pro-AMC as substrate preincubated for 10 mins followed by substrate addition measured for 30 mins by spectrophotometric analysis
In short: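 DPP7 (commercial) in 50 mM Na-acetate, pH 5.8. Preincubated 10 min at 37 °C with inhibitor at several concentrations, then H-Lys-Pro-AMC (listed at 100 μM) added and fluorescence monitored for 30 min. Activity was relative to a no-treatment control; IC50 is the concentration giving half inhibition.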

[11] = biological target: Neutrophil elastase (Homo sapiens, UniProt P08246); experiment: Inhibition of neutrophil elastase (unknown origin) using MeOSuc-AAVP-AMC as substrate preincubated for 10 mins followed by substrate addition measured for 30 mins by spectrophotometric analysis
Sequence of Neutrophil elastase (P08246 whole entry): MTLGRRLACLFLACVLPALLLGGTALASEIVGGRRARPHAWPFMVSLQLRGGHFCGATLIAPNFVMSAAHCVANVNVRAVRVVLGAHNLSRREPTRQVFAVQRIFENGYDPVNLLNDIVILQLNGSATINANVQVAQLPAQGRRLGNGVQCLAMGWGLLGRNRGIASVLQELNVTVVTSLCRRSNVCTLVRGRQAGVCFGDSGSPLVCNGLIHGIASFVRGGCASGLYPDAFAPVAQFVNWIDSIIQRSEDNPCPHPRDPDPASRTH
In short: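 Purified commercial enzyme, mixed with inhibitor across a concentration range in 50 mM Tris-HCl pH 7.5, 1 M NaCl and held 10 min at 37 °C. MeOSuc-AAVP-AMC (30 μM) then added and fluorescence followed for 30 min. Rates expressed relative to untreated control. IC50 taken as the concentration giving 50% inhibition. AEBSF and leupeptin served as positive controls.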

[12] = Cmax in rat at 300 mg/kg, iv administered as 0.5 hrs infusion by HPLC-MS method; format: ADME, organism-based; parameters: dose 300 mg/kg, route intravenous; conditions: in vivo
[13] = Cmax in rat at 1000 mg/kg, iv administered as 0.5 hrs infusion by HPLC-MS method; format: ADME, organism-based; parameters: dose 1000 mg/kg, route intravenous; conditions: in vivo
[14] = Half life in rat at 1000 mg/kg, iv administered as 0.5 hrs infusion by HPLC-MS method; format: ADME, organism-based; conditions: in vivo
[15] = tested on: Mus musculus; experiment: Toxicity in Swiss webster neutropenic mouse lung infection model up to 1000 mg/kg, administered every 2 hrs starting at 2 hrs; format: organism-based; conditions: in vivo
[16] = AUC in human at 1 g administered as 3 hrs of infusion; format: ADME, organism-based; conditions: in vivo, iv
[17] = biological target: Beta-lactamase SHV-5 (Klebsiella pneumoniae) (UniProt P0A3M1); experiment: Inhibition of Klebsiella pneumoniae KP1011 SHV5 assessed as cefepime MIC at 4 ug/ml by broth microdilution method
In short: (§2)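 CLSI broth microdilution (M07-A9) against clinical strains expressing serine β-lactamases.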

[18] = tested on: Enterobacter cloacae; experiment: Inhibition of Enterobacter cloacae EC1010 CMY-6 assessed as cefepime MIC at 4 ug/ml by broth microdilution method; in short: as §2
[19] = biological target: Beta lactamase TEM-1 (Klebsiella pneumoniae) (UniProt Q7B899); experiment: Inhibition of Klebsiella pneumoniae KP1087 TEM-1 assessed as ertapenem MIC at 4 ug/ml by broth microdilution method; in short: as §1
[20] = tested on: Enterobacter cloacae; experiment: Inhibition of Enterobacter cloacae ECL1058 SHV-11 assessed as ertapenem MIC at 4 ug/ml by broth microdilution method
[21] = biological target: Beta lactamase TEM-1 (Klebsiella pneumoniae) (UniProt Q7B899); experiment: Inhibition of Klebsiella pneumoniae KP1087 TEM-1 assessed as imipenem MIC at 4 ug/ml by broth microdilution method
In short: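 Carbapenem MIC by CLSI broth microdilution (M07-A9), carbapenem titrated with inhibitor held at fixed 4 μg/mL, against clinical serine-carbapenemase-producing strain KP1087 (KPC-2, CTX-M-15, SHV-11, TEM-1; double porin mutant).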

[22] = biological target: T1, Class A carbapenemase (Enterobacter cloacae) (UniProt A7WP95); experiment: Inhibition of Enterobacter cloacae ECL1058 KPC-3 assessed as imipenem MIC at 4 ug/ml by broth microdilution method
T1 sequence (whole entry): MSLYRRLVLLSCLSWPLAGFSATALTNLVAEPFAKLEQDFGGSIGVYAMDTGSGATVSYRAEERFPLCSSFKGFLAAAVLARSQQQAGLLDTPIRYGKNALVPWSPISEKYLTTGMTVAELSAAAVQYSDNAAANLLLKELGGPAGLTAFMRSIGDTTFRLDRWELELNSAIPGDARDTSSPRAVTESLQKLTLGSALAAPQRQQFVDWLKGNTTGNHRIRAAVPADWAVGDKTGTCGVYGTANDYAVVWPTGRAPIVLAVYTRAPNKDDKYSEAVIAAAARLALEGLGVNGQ

[23] = biological target: Beta lactamase TEM-1 (Klebsiella pneumoniae) (UniProt Q7B899); experiment: Inhibition of Klebsiella pneumoniae KP1004 TEM-1 assessed as imipenem MIC at 4 ug/ml by broth microdilution method; in short: as §1
[24] = biological target: Beta-lactamase (Klebsiella pneumoniae) (UniProt Q93LQ9); experiment: Inhibition of Klebsiella pneumoniae KP1004 KPC 2 carbapenemase assessed as minimum concentration required to reduce biapenem MIC from […] ug/ml to 1 ug/mL by broth microdilution method
[25] = tested on: Klebsiella pneumoniae; experiment: Antibacterial activity against Klebsiella pneumoniae KP1004 by broth microdilution method; format: functional, organism-based
[26] = biological target: Beta-lactamase (Enterobacter cloacae) (UniProt G8A3U3); experiment: Inhibition of Enterobacter cloacae ECL1003 TEM assessed as cefepime MIC at 4 ug/ml by broth microdilution method

With `O=C(O)C[C@@H]1CC[C@H](NC(=O)Cc2cccs2)B(O)O1` [VABORBACTAM] the MIC [1] was 0.25 µg/mL, the MIC [2] was 0.25 µg/mL and the MIC [3] was at most 0.06 µg/mL. It also gave an MIC [4] of under 0.06 µg/mL, an MIC [5] of under 0.06 µg/mL and an MIC [6] of under 0.06 µg/mL. It also gave an MIC [7] of 1 µg/mL, an MIC [8] of 0.5 µg/mL and an IC50 [9] of over 1000 µM. It also gave an IC50 [10] of over 1000 µM, an IC50 [11] of over 1000 µM and a Cmax [12] of 735 µg/mL. For the same molecule, the Cmax [13] was 2600 µg/mL, the half-life [14] was 24 min and the Activity [15] was “Non-toxic”. It also gave an AUC at 3 h [16] of 100000 ng·h/mL, an MIC [17] of 0.25 µg/mL and an MIC [18] of 4 µg/mL. For the same molecule, the MIC [19] was 2 µg/mL, the MIC [20] was 0.25 µg/mL and the MIC [21] was 0.25 µg/mL. The MIC [22] was 0.25 µg/mL, the MIC [23] was under 0.06 µg/mL and the MEC [24] was 0.02 µg/mL. For the same molecule, the Activity [25] was “inactive” and the MIC [26] was 8 µg/mL.
